36 compounds from the M2OR odorant receptor database can be followed below.

In this experiment the target is T1, OR1A1 (Homo sapiens) (UniProt Q9P1Q5).
T1 sequence (whole entry): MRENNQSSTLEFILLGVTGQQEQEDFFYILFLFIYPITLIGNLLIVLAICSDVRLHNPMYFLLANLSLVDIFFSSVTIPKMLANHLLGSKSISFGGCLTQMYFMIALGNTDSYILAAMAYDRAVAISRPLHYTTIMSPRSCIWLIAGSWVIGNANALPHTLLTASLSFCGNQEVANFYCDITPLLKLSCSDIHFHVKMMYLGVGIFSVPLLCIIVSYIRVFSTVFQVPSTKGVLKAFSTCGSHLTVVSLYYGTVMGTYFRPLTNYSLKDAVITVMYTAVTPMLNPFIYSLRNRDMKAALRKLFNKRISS
As to conditions: stereoisomer not certain. The gist of the method: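 Values were gathered from published papers (main text and supplementary material), with extra details requested from the original authors when needed, and checked for typos and inconsistencies. Each receptor–molecule pair is called responsive (active) if the original authors judged the measured signal statistically different from baseline, and non-responsive (inactive) otherwise. Assay methods varied by source, often transient mammalian cell-line luciferase assays. Recorded details include cell line, G-protein, co-transfected protein and tags.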
Consider `OCC=Cc1ccccc1`, for which the “odorant receptor agonist call” value is “inactive”.
Take `CC(=O)c1ccc(C)cc1`: the “odorant receptor agonist call” value was “inactive”.
Turning to `CCCCC(=O)OCC`, the “odorant receptor agonist call” value is “inactive”.
Regarding `Cc1cnccn1`, the “odorant receptor agonist call” value was “inactive”.
Under `CC(=O)O` stands “inactive”.
Then `CC=CC(=O)C1=C(C)CCCC1(C)C`, with “inactive”.
Then `COC(C=C(C)CCC=C(C)C)OC`, with “inactive”.
Take `CC(C)CO`: the “odorant receptor agonist call” value is “inactive”.
Then `CCCCCC1CCCC(=O)O1` (stereo unspecified), with “inactive”.
For `CCc1ccc(O)c(OC)c1`, the “odorant receptor agonist call” value was “inactive”.
For `CCc1cccc(O)c1`, the “odorant receptor agonist call” value is “inactive”.
Then `CCC=CCCC=CC=O`, with “inactive”; and `CCCCOC=O`, with “inactive”; and `CC(=O)C(C)C(C)=O`, with “inactive”.
Under `CCCSSSCCC` stands “inactive”; under `CCCCCC=CCCC=O`, “active”.
Turning to `CCOC(=O)CC(C)C`, the “odorant receptor agonist call” value was “inactive”.
Turning to `CC(=O)OCCc1ccccc1`, the “odorant receptor agonist call” value is “active”.
Then `CCOC(=O)C(C)CC` (stereo unspecified), with “inactive”; and `CCCCCOC(=O)CCCCC`, with “inactive”; and `CCC(=O)C(C)=O`, with “inactive”.
Under `CC(=O)c1cnccn1` stands “inactive”; under `CCCCCC(=O)CC(C)=O`, “active”.
Under `CC(C)(S)CCOC=O` stands “inactive”.
In the case of `CCc1ncc(C)nc1CC`, the “odorant receptor agonist call” value was “inactive”.
Then `CCCCCCCC(=O)[O-].[H+]`, with “inactive”; and `CC(C)CCCCCCCCCCC=O`, with “inactive”.
Then `CCOC(=O)Cc1cccc(Br)c1`, with “active”.
For the compound `CCCCC=CC=CC=O`, the “odorant receptor agonist call” value is “inactive”.
Then `CCCCC(C)=O`, with “inactive”; and `c1cnc2c(c1)ccc1cccnc12`, with “inactive”; and `Cc1c[nH]c2ccccc12`, with “inactive”.
Then `C=C1CCC2(C(C)C)CC12` (stereo unspecified), with “inactive”.
Under `C=CC(C)=CCC=C(C)CCC=C(C)C` stands “inactive”.
As to `CCCSSCCC`, the “odorant receptor agonist call” value was “inactive”.
Consider `CC(C)=CC1CC(C)CCO1` (stereo unspecified), for which the “odorant receptor agonist call” value was “inactive”.
